This note sets out measurements from ChEMBL document CHEMBL1142117, “Triterpene saponins from Bacopa monnieri and their antidepressant effects in two mice models” (2007).

For experiment [1], the system named is Mus musculus. As to the kind of experiment: Spontaneous motor activity in ICR mouse at 50 mg/kg, po. Format: functional, organism-based. More on the design: dose 50 mg/kg. Summed up:
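Locomotion of male ICR mice measured 1 h after day-5 oral dose (0.3% CMCNa suspension, daily for 5 days) with an automated activity meter in an open field (35 cm diameter); 3 min adaptation, then counts over 6 min; n=10; means ± SEM compared with vehicle by ANOVA/Dunnett.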

Experiment [2] has as its system Mus musculus. The experiment in a line: Antidepressant activity in ICR mouse assessed as reduction of immobility time at 50 mg/kg, po after 5 days by forced swimming test. More on the design: scale not given: the % may be the effect or the level left. Format: functional. In outline: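 Male ICR mice (18-22 g), housed a week on 12:12 h light-dark cycle; saponins suspended in 0.3% CMCNa, given orally once daily for 5 days; vehicle controls 5 days, fluoxetine (10 mg/kg) once on day 5. 1 h after last dose, mouse placed in water (24 °C, 10 cm deep) 6 min; immobility scored over final 4 min by blinded observer; n=10; means ± SEM, ANOVA/Dunnett.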

The test system of experiment [3] is Mus musculus. As to the kind of experiment: Antidepressant activity in ICR mouse assessed as reduction of immobility time at 50 mg/kg, po after 5 days by tail suspension test. Format: functional. More on the design: scale not given: the % may be the effect or the level left. Summed up:
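Male ICR mice (18-22 g); compounds in 0.3% CMCNa dosed orally daily for 5 days, fluoxetine (10 mg/kg) once on day 5, vehicle group 5 days. One hour after day-5 dose, mouse hung by tail from lever 30 cm high for 6 min; immobility in later 4 min recorded by observer; n=10; one-way ANOVA then Dunnett's t-test.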

Activity calls are given as the source filed them. The rule behind the calls is not given here.

Consider `CC(C)=C[C@@H]1CO[C@]23C[C@@]4(CO2)[C@@H](CC[C@@H]2[C@@]5(C)CC[C@H](O[C@H]6OC[C@H](O)[C@H](O[C@H]7O[C@H](COS(=O)(=O)O)[C@@H](O)[C@H](O)[C@H]7O)[C@H]6O[C@@H]6O[C@@H](CO)[C@H](O)[C@H]6O)C(C)(C)[C@@H]5CC[C@]24C)[C@H]3[C@@]1(C)O` [BACOPASIDE I], for which, in experiment [1], the outcome was inactive. The Activity in experiment [2] turned out to be 75%; in experiment [3], 61%.

Take `CC(C)=CC1C[C@](C)(O)[C@@H]2[C@@H]3CC[C@@H]4[C@@]5(C)CC[C@H](O[C@@H]6OC[C@H](O)[C@H](O[C@@H]7O[C@H](CO)[C@@H](O)[C@H](O)[C@H]7O)[C@H]6O[C@@H]6O[C@@H](CO)[C@H](O)[C@H]6O)C(C)(C)[C@@H]5CC[C@@]4(C)[C@]34CO[C@@]2(C4)O1` (some centres undefined) [BACOPASIDE VII]: the result in experiment [1] was inactive. The values for the Activity in experiment [2] and in experiment [3] were 20% and 8%, respectively.

Consider `CC(C)=C[C@@H]1CO[C@]23C[C@@]4(CO2)[C@@H](CC[C@@H]2[C@@]5(C)CC[C@H](O[C@H]6OC[C@H](O)[C@H](O[C@H]7O[C@H](CO)[C@H](O)[C@H](O)[C@H]7O)[C@H]6O[C@@H]6O[C@@H](CO)[C@H](O)[C@H]6O)C(C)(C)[C@@H]5CC[C@]24C)[C@H]3[C@@]1(C)O` [BACOPASAPONSIN C], for which, in experiment [1], the result was inactive. Moreover, the Activity in experiment [2] is 63%; in experiment [3], 47%.
